NPY2 pot ag: human NPY-Y2 potentiation or agonism, primary screen. AID 1359. activation, % at 3.6 µM. cells expressing NPY-Y2, potentiator/agonist read-out. P49146. 0.45% of 220,000 active; in the data active = activation above about 27%;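 note: cells stimulated with NPY near EC25 plus isoproterenol at EC100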
NPY-Y2 antag: antagonists of human neuropeptide Y receptor Y2; NPY-Y2 expressing cells, antagonist mode; inhibition, % at 2.7 µM; 0.99% of 140,000 active; in the data active = inhibition above about 17%
Cl transport mod: modulates chloride dependent transport by human KCC2. 2.2% of 190,000 active. B-score of Tl+ flux slope (higher = more flux/activation; lower = inhibition) at 10 µM. KCC2 cells, thallium flux FluoZin-2 fluorescence. Q9H2X9;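 active = thallium flux slope and its plate-corrected score both differing from the plate sample mean at a set confidence after two filtering rounds, in either direction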;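 note: slope of fluorescence scaled to starting intensity during 10 to 20 s after thallium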
NPY-Y1 antag: NPY-Y1 (human) receptor antagonism; HEK293-CNG Y1 cells, membrane potential fluorescence; NPY at EC95, then isoproterenol; P25929; inhibition, % at 3.6 µM; 1% of 200,000 active;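 active = inhibition above the campaign mean inhibition of all tested compounds plus 3 SD, cut at about 20% in these data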
Target sequence (P25929 whole entry, looked up): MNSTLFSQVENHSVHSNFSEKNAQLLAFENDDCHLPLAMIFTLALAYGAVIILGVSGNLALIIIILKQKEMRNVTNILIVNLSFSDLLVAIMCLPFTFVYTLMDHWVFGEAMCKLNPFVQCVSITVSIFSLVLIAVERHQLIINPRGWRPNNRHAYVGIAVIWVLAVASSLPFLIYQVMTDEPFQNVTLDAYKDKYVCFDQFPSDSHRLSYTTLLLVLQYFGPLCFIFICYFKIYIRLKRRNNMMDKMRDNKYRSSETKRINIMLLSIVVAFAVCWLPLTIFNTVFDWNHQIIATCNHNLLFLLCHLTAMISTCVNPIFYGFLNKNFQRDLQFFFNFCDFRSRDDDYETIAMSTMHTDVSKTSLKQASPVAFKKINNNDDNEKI
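Material: HEK293 cells with Y1 receptor plus CNG channel; times: compound incubation 1 h at room temperature, readout 45 min post-stimulation; signal: fluorescence, membrane potential probe; read-out basis: fluorescence ratio normalized to % inhibition between controls; benchmarks: full-block control isoproterenol-only wells, zero-block control NPY plus isoproterenol wells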
Furin inhibitor: inhibitors of human furin. P09958. purified furin, fluorogenic substrate cleavage. inhibition, % at 20 µM or 30 µM. 0.061% of 220,000 active; in the data active = inhibition above about 25%
NPY-Y1 PAM-ag: potentiates or activates human NPY-Y1 receptor; NPY-Y1 expressing cells, potentiator/agonist activation; activation, % at 3.6 µM; 0.37% of 220,000 active; AID 1304; in the data active = activation above about 33%, passing the limit was not always enough;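 note: cells stimulated with NPY at EC10 then isoproterenol at EC100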
A number is an active result; 0 = inactive; - = not tested or not shown. Only some compounds are listed: those with a hit (about 3.7% of all), similar ones and a draw of the others.

SMILES	NPY2 pot ag	NPY-Y2 antag	Cl transport mod	NPY-Y1 antag	Furin inhibitor	NPY-Y1 PAM-ag
CCOC(=O)c1sc(N(Cc2ccccc2)C(=O)COC(=O)c2ccc(O)cc2)nc1C	0	26	0	42	0	0
c1ccc2c(c1)nnn2-c1ncnc2sc3c(c12)CCCC3	0	0	-	0	0	0
COc1ccc(C(=O)Nc2ccccc2C(=O)NCc2ccco2)cc1OC	0	0	0	0	0	0
Cc1cccc2c1NC(=O)C2(c1ccc(O)cc1)c1ccc(O)cc1	0	113.9	13	115.8	0	0
CC(C)CCNC(=O)c1cccc(Cl)c1	0	0	-	0	0	0
CCc1ccccc1NC(=O)CN1C(=O)C2CCCN2c2ncc(Cl)cc21 (configuration not stated)	0	23	-	33	0	0
CC1CN(C(=O)C2(C)CC2(Br)Br)CC(C)O1 (configuration not stated)	0	0	0	0	0	0
CC(=O)Nc1cc(-c2ccc(Cl)cc2)nn1-c1ccccc1	0	0	0	0	27.6	0
O=C(Nc1nnc(C2CC2)s1)C1COc2ccccc2O1 (configuration not stated)	0	-	0	0	0	0
CN(c1ccccc1C(=O)NC1CCCCC1)S(=O)(=O)c1ccccc1	0	-	0	20.2	0	0
CCOC(=O)c1c(NCc2ccccc2)n[nH]c1C	0	0	0	0	0	0
O=C(CCCOc1ccccc1)N1CCN(c2ccccc2)CC1	0	0	-	0	0	0
COCCN(C(=S)Nc1ccc(C)cc1C)C(C)c1ccco1 (configuration not stated)	0	-	0	0	0	0
CC(C)CNC(=O)c1ccccc1NC(=O)CN(c1ccccc1)S(=O)(=O)N(C)C	0	-	0	0	0	0
C[C@H]1O[C@@H](O[C@H]2[C@@H](O)C[C@H](O[C@H]3[C@@H](O)C[C@H](O[C@H]4CC[C@@]5(C)[C@H](CC[C@@H]6[C@@H]5C[C@@H](O)[C@]5(C)[C@@H](C7=CC(=O)OC7)CC[C@]65O)C4)O[C@@H]3C)O[C@@H]2C)C[C@H](O)[C@@H]1O	0	53.4	0	49.0	0	0
Cc1ccc(C2(C(F)(F)F)NC(=O)N3CCN=C3S2)cc1 (configuration not stated)	0	0	0	0	0	0
O=C(/C=C/c1cccc([N+](=O)[O-])c1)NCCSCc1c(Cl)cccc1Cl	0	0	0	0	0	0
O=C(NC(=S)Nc1cc([N+](=O)[O-])ccc1Cl)c1ccccc1	0	0	11.4	0	0	0
COc1cccc([C@@H]2Oc3ccc(OC)cc3C(=O)[C@H]2O)c1	0	0	0	0	0	0
Cn1c(=O)c(C#N)c(-c2ccc(F)cc2)c2cc(C(=O)c3cc(Cl)cc(Cl)c3O)cnc21	92.2	-	0	-	0	57.6
COc1cccc(N2CCN(C(=O)CSc3ccc(F)cc3)CC2)c1	0	-	0	0	0	0
COc1ccc(C(=O)N2C(=S)NC(=O)/C2=C\c2ccc(C)cc2)cc1	0	0	7.9	0	0	0
Nc1ccc(O)c2c1C(=O)c1ccccc1C2=O	57	0	0	0	0	54
O=C(Nc1ccccc1C(F)(F)F)c1c(F)cccc1Cl	0	-	0	0	0	0
Cc1ccc(NC(=S)NNc2ncc(C(F)(F)F)cc2Cl)c(C)c1	0	0	4.26	0	0	0
SMILES	NPY2 pot ag	NPY-Y2 antag	Cl transport mod	NPY-Y1 antag	Furin inhibitor	NPY-Y1 PAM-ag
Cc1ccc(C(=O)C[n+]2cc(-c3ccc(C)cc3)n3c2CCCCC3)cc1	0	32	0	79	0	0
COc1ccc(-n2cc(-c3ccccc3)[nH]c2=S)cc1	0	0	17.6	0	0	0
CC(C)c1ccc(-n2cccc2/C=C2/C(=N)N3C=CSC3=NC2=O)cc1	0	0	22	0	0	0
CCn1c(SC(C)C(=O)O)nc2sc3c(c2c1=O)CCC3 (configuration not stated)	0	0	26.3	0	0	0
Clc1ccc(-n2c(SC/C=C/c3ccccc3)nnc2-c2cccnc2)cc1	0	30	0	23	0	0
O=c1c2ccccc2nc(SCc2ccccc2)n1Cc1ccco1	0	0	0	0	0	0
CCN(CC)S(=O)(=O)c1ccc(OC)c(NC(=O)COc2ccc3c(C)cc(=O)oc3c2)c1	0	0	0	0	0	0
Cc1cccc(N2C(=O)C(Oc3ccc(Cl)cc3Cl)C2C=O)c1C (configuration not stated)	0	0	-3.01	0	0	54.0
O=C(N/N=C/c1cn(-c2ccccc2)nc1-c1ccccc1)c1ccco1	0	0	0	0	0	0
